Assay results reported in ChEMBL document CHEMBL1125797, “Synthesis, characterization and myocardial uptake of cationic bis(arene)technetium(I) complexes” (J Med Chem, 1991).

Key:
Rattus norvegicus [1] = species: Rattus norvegicus; assay: The compound was tested for the plasma binding in rat; format: ADME, organism-based
[2] = The compound was tested for the plasma binding in human; format: ADME, cell-free
Procedure, shortened: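 Fresh heparinized human plasma (1.0 mL, obtained daily) was spiked with 0.02 mL test solution and incubated about 15 min. Duplicate samples went through saline-equilibrated Sephadex G-25 desalting columns by centrifugation. Eluate and gel were γ-counted for 1 min or to 1% σ error. % bound = net cpm eluate / net cpm (eluate + gel) × 100.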

Rattus norvegicus [3] = assay: Biodistribution of compound in rat blood after 5 min of administration; format: ADME, organism-based; conditions: in vivo
Procedure, shortened: (§1)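 Female Sprague-Dawley rats (150–200 g) received the 99mTc complex in normal saline (~12.5 μCi/mL) via a lateral tail vein at ~25 μCi/kg. They were killed by cervical dislocation 5 min after injection. Tissues were washed with saline, blotted, weighed and γ-counted, and the read-out was percent injected dose per g tissue.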

Rattus norvegicus [4] = assay: Biodistribution of compound in rat heart after 5 min of administration; format: ADME, organism-based; conditions: in vivo; procedure, shortened: as §1
Rattus norvegicus [5] = assay: Biodistribution of compound in rat kidney after 5 min of administration; format: ADME, organism-based; conditions: in vivo; procedure, shortened: as §1
Rattus norvegicus [6] = assay: Biodistribution of compound in rat liver after 5 min of administration; format: ADME, organism-based; conditions: in vivo; procedure, shortened: as §1
Rattus norvegicus [7] = assay: Biodistribution of compound in rat lung after 5 min of administration; format: ADME, organism-based; conditions: in vivo
Procedure, shortened: (§2)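 Rats received the 99mTc complex in normal saline (~12.5 μCi/mL) by lateral tail vein injection at ~25 μCi/kg and were killed by cervical dislocation at the stated time. Tissues were washed with saline, blotted, weighed and γ-counted to give percent injected dose/g. Time-course values are averages of male and female rats.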

[8] = Biodistribution of compound in rat muscle after 5 min of administration; format: ADME, organism-based, Muscle tissue; conditions: in vivo; procedure, shortened: as §2
Rattus norvegicus [9] = assay: Biodistribution of compound in rat blood at 90 min after intravenous administration; format: ADME, organism-based; conditions: in vivo, 1.5 h
Procedure, shortened: (§3)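 Time course in Sprague-Dawley rats after lateral tail-vein injection of the 99mTc complex in normal saline (~12.5 μCi/mL) at ~25 μCi/kg. Tissues were sampled at the stated times, washed with saline, blotted, weighed and γ-counted to give percent injected dose per g. Values are averages of male and female rats.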

Rattus norvegicus [10] = assay: Biodistribution of compound in rat urine at 1440 min after intravenous administration; format: ADME, organism-based; conditions: in vivo, 24 h; procedure, shortened: as §2
Rattus norvegicus [11] = assay: Biodistribution of compound in rat urine at 360 min after intravenous administration; format: ADME, organism-based; conditions: in vivo, 6 h; procedure, shortened: as §2
Rattus norvegicus [12] = assay: Biodistribution of compound in rat blood at 1440 min after intravenous administration; format: ADME, organism-based; conditions: in vivo, 24 h; procedure, shortened: as §3
Rattus norvegicus [13] = assay: Biodistribution of compound in rat blood at 180 min after intravenous administration; format: ADME, organism-based; conditions: in vivo, 3 h; procedure, shortened: as §3
Rattus norvegicus [14] = assay: Biodistribution of compound in rat blood at 360 min after intravenous administration; format: ADME, organism-based; conditions: in vivo, 6 h; procedure, shortened: as §3
Rattus norvegicus [15] = assay: Biodistribution of compound in rat blood at 5 min after intravenous administration; format: ADME, organism-based; conditions: in vivo; procedure, shortened: as §3
Rattus norvegicus [16] = assay: Biodistribution of compound in rat gonads at 1440 min after intravenous administration; format: ADME, organism-based, Gonad; conditions: in vivo, 24 h; procedure, shortened: as §3
Rattus norvegicus [17] = assay: Biodistribution of compound in rat gonads at 180 min after intravenous administration; format: ADME, organism-based, Gonad; conditions: in vivo, 3 h; procedure, shortened: as §3
Rattus norvegicus [18] = assay: Biodistribution of compound in rat gonads at 360 min after intravenous administration; format: ADME, organism-based, Gonad; conditions: in vivo, 6 h; procedure, shortened: as §3
Rattus norvegicus [19] = assay: Biodistribution of compound in rat gonads at 45 min after intravenous administration; format: ADME, organism-based, Gonad; conditions: in vivo, 0.75 h; procedure, shortened: as §3
Rattus norvegicus [20] = assay: Biodistribution of compound in rat gonads at 5 min after intravenous administration; format: ADME, organism-based, Gonad; conditions: in vivo; procedure, shortened: as §3
Rattus norvegicus [21] = assay: Biodistribution of compound in rat gonads at 90 min after intravenous administration; format: ADME, organism-based, Gonad; conditions: in vivo, 1.5 h; procedure, shortened: as §3
Rattus norvegicus [22] = assay: Biodistribution of compound in rat heart at 1440 min after intravenous administration; format: ADME, organism-based; conditions: in vivo, 24 h; procedure, shortened: as §3
Rattus norvegicus [23] = assay: Biodistribution of compound in rat heart at 180 min after intravenous administration; format: ADME, organism-based; conditions: in vivo, 3 h; procedure, shortened: as §3
Rattus norvegicus [24] = assay: Biodistribution of compound in rat heart at 360 min after intravenous administration; format: ADME, organism-based; conditions: in vivo, 6 h; procedure, shortened: as §3
Rattus norvegicus [25] = assay: Biodistribution of compound in rat heart at 45 min after intravenous administration; format: ADME, organism-based; conditions: in vivo, 0.75 h; procedure, shortened: as §3
Rattus norvegicus [26] = assay: Biodistribution of compound in rat heart at 5 min after intravenous administration; format: ADME, organism-based; conditions: in vivo; procedure, shortened: as §3
Rattus norvegicus [27] = assay: Biodistribution of compound in rat heart at 90 min after intravenous administration; format: ADME, organism-based; conditions: in vivo, 1.5 h; procedure, shortened: as §3
Rattus norvegicus [28] = assay: Biodistribution of compound in rat kidney at 1440 min after intravenous administration; format: ADME, organism-based; conditions: in vivo, 24 h; procedure, shortened: as §3
Rattus norvegicus [29] = assay: Biodistribution of compound in rat kidney at 180 min after intravenous administration; format: ADME, organism-based; conditions: in vivo, 3 h; procedure, shortened: as §3
Rattus norvegicus [30] = assay: Biodistribution of compound in rat kidney at 360 min after intravenous administration; format: ADME, organism-based; conditions: in vivo, 6 h; procedure, shortened: as §3
Rattus norvegicus [31] = assay: Biodistribution of compound in rat kidney at 45 min after intravenous administration; format: ADME, organism-based; conditions: in vivo, 0.75 h; procedure, shortened: as §3
Rattus norvegicus [32] = assay: Biodistribution of compound in rat kidney at 5 min after intravenous administration; format: ADME, organism-based; conditions: in vivo; procedure, shortened: as §3
Rattus norvegicus [33] = assay: Biodistribution of compound in rat kidney at 90 min after intravenous administration; format: ADME, organism-based; conditions: in vivo, 1.5 h; procedure, shortened: as §3
Rattus norvegicus [34] = assay: Biodistribution of compound in rat liver at 1440 min after intravenous administration; format: ADME, organism-based; conditions: in vivo, 24 h; procedure, shortened: as §3
Rattus norvegicus [35] = assay: Biodistribution of compound in rat liver at 180 min after intravenous administration; format: ADME, organism-based; conditions: in vivo, 3 h; procedure, shortened: as §3
Rattus norvegicus [36] = assay: Biodistribution of compound in rat liver at 360 min after intravenous administration; format: ADME, organism-based; conditions: in vivo, 6 h; procedure, shortened: as §2

**Q.** Which results are given for Bis(1,3,5-trimethylbenzene)technetium?
**A.** Plasma binding (Rattus norvegicus [1]): 11%; Plasma binding [2]: 21%; Dose/g (Rattus norvegicus [3]): 0.096%; Dose/g (Rattus norvegicus [4]): 1.9%; Dose/g (Rattus norvegicus [5]): 7.9%; Dose/g (Rattus norvegicus [6]): 0.98%; Dose/g (Rattus norvegicus [7]): 0.82%; Dose/g [8]: 0.35%; Dose/ml (Rattus norvegicus [9]): 1.02 % dose; Dose/ml (Rattus norvegicus [10]): 26 % dose; Dose/ml (Rattus norvegicus [11]): 16 % dose; Dose/ml (Rattus norvegicus [12]): 0.13 % dose; Dose/ml (Rattus norvegicus [13]): 0.67 % dose; Dose/ml (Rattus norvegicus [14]): 0.52 % dose; Dose/ml (Rattus norvegicus [15]): 2.67 % dose; Dose/g (Rattus norvegicus [16]): 0.018 % dose; Dose/g (Rattus norvegicus [17]): 0.055 % dose; Dose/g (Rattus norvegicus [18]): 0.05 % dose; Dose/g (Rattus norvegicus [19]): 0.86 % dose; Dose/g (Rattus norvegicus [20]): 0.1 % dose; Dose/g (Rattus norvegicus [21]): 0.067 % dose; Dose/g (Rattus norvegicus [22]): 0.77 % dose; Dose/g (Rattus norvegicus [23]): 1 % dose; Dose/g (Rattus norvegicus [24]): 1.14 % dose; Dose/g (Rattus norvegicus [25]): 1.2 % dose; Dose/g (Rattus norvegicus [26]): 1.37 % dose; Dose/g (Rattus norvegicus [27]): 1.17 % dose; Dose/g (Rattus norvegicus [28]): 0.4 % dose; Dose/g (Rattus norvegicus [29]): 1.9 % dose; Dose/g (Rattus norvegicus [30]): 0.9 % dose; Dose/g (Rattus norvegicus [31]): 5.8 % dose; Dose/g (Rattus norvegicus [32]): 13.6 % dose; Dose/g (Rattus norvegicus [33]): 2 % dose/organ; Dose/g (Rattus norvegicus [34]): 0.3 % dose/organ; Dose/g (Rattus norvegicus [35]): 1.9 % dose/organ; Dose/g (Rattus norvegicus [36]): 0.8 % dose/organ
